These results are taken from article PMC10413464 (ACS Omega, 2023).

A word on the EC50: it is the concentration giving half of the maximal effect. What is called koff is the rate constant with which the complex falls apart. Read a high koff as a short-lived complex.

One experiment deals with Ecoil-EGF. As to the kind of experiment: SPR capture of Ecoil-EGF on Kcoil surfaces. The class given is binding. Conditions: 10 μL/min. In outline:
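Biacore T100 SPR on CM5 dextran chips, HBS-EP running buffer, 25 °C, 10 Hz collection. A test injection gave the Ecoil-EGF capture rate (RU/s), used to capture about 10 RU. Ecoil-EGF was at 0.05 µg/mL on thiol-coupled Kcoil and 0.1 µg/mL on amine-coupled monomeric or dimeric Kcoil. Surfaces were regenerated with two 15 s pulses of 6 M guanidium-HCl.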

The test system of experiment [1] is Ecoil-tagged FcγRIIIa (V158). As to the kind of experiment: SPR capture of Ecoil-tagged FcγRIIIa on Kcoil surfaces. The class given is binding. The note with it: for FcγRIIIa capture rate: Ecoil-tagged FcγRIIIa 0.25 μg/mL, 10 μL/min, from 25 s test injection. Put shortly: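 FcγRIIIa V158 was Ecoil-tagged, expressed transiently in CHO-3E7 and purified by metal affinity. Biacore T100 SPR used CM5 chips in HBS-EP at 25 °C. Kcoil surfaces were amine-coupled Cys-free, thiol-coupled Cys- or amine-coupled dimeric Cys-Kcoil. A short 25 s injection gave the capture rate, assumed constant, to set the injection time for a 20 RU capture. The test was repeated before each batch.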

In the next experiment the test system is Ecoil peptide. As to the kind of experiment: SPR Ecoil peptide interaction with grafted Kcoil peptide. The class given is binding. The note with it: comparison of the three grafting strategies.
The test system of the next experiment is EGFR phosphorylation. The note with it: read-out: EC50 for EGFR phosphorylation in solution; cited from earlier work.
A short description of experiment [2]: Ecoil-EGF/hEGF capture on glass slides by ELISA. Format: binding. The note with it: 5 nM hEGF stock, mean ± SD, n = 3.
Experiment [3] addresses dimeric Kcoil–Kcoil peptide (oxidized Cys-Kcoil, linked by a disulfide bond). As to the kind of experiment: SPR. Background: In SPR one partner is held on a chip, and binding of the other changes the refractive index at the surface.
Experiment [4] deals with cysteine-free azidohomoalanine-terminated Kcoil, AhaGG-(KVSALKE)5. As to the kind of experiment: SPR.

AhaGG-(KVSALKE)5 [Cys-free Kcoil]: the Ecoil-EGF capture rate in the experiment with Ecoil-EGF (Ecoil-EGF 0.1 μg/mL) is reported as 0.32 RU/s. In experiment [1], this molecule yielded a FcγRIIIa capture rate of 0.06 RU/s. For the same molecule, the “Ecoil-tagged FcγRIIIa capture (in words)” value in experiment [1] (SPR, 20 RU target) is reported as “furthest from the 20 RU target”.
Consider CGG-(KVSALKE)5 [Cys-Kcoil], for which the Ecoil-EGF capture rate with Ecoil-EGF (Ecoil-EGF 0.05 μg/mL) was determined as 1.32 RU/s. In addition, the “bioavailability (in words)” value with Ecoil peptide is listed as “highest percentage of bioavailability”. In addition, the FcγRIIIa capture rate in experiment [1] turned out to be 0.57 RU/s.
For “hEGF: Recombinant human EGF (hEGF, #236-EG)”, the EC50 with EGFR phosphorylation is 4 nM. The “density on amine surface after 2 h (non-specific adsorption)” value in experiment [2] (amine surface) is reported as 0.50 ± 0.01 pmol/cm^2. The “density on thiol surface after 2 h (non-specific adsorption)” value in experiment [2] (thiol surface) is 0.50 ± 0.01 pmol/cm^2.
In the case of Ac-EVSALEKEVSALEKEVSALEKEVSALEKEVSALEK-NH2 [Ecoil peptide [(EVSALEK)5]], the off-rate (koff) came out at 0.000468 s⁻¹ in experiment [3] and 0.000308 s⁻¹ in experiment [4].
